Results taken from ChEMBL document CHEMBL1157305, “Serotonergic activity-guided phytochemical investigation of the roots of Angelica sinensis” (J Nat Prod, 2006).

Tests used:
[1] = target: T1, 5-hydroxytryptamine receptor 7 (Homo sapiens, UniProt P34969); assay: Displacement of [3H]LSD from human recombinant 5HT7 receptor expressed in CHO cells at 100 uM by liquid scintillation counting relative to control; type: cell-based
Procedure, shortened: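 Membranes from confluent human 5-HT7-transfected CHO cells were lysed in hypotonic buffer at 4 °C and homogenized in TEM buffer. Protein was measured by Lowry. Binding used [3H]LSD (5 nM) in 75 mM Tris-HCl, 1.25 mM MgCl2, 1 mM EDTA, pH 7.4, for 1 h at 37 °C. Samples were filtered on PEI-presoaked filters and counted by liquid scintillation. Nonspecific binding was defined with 250 nM 5-HT.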

[2] = target: T1, 5-hydroxytryptamine receptor 7; assay: Displacement of [3H]LSD from human recombinant 5HT7 receptor expressed in CHO cells by liquid scintillation counting; type: cell-based
Procedure, shortened: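 Membranes from confluent CHO cells stably carrying human 5-HT7, grown in Ham's F-12 with 10% FBS. Cells lysed in hypotonic Tris/MgCl2/EDTA buffer at 4 °C, and membranes washed in TEM buffer. Incubated with 5 nM [3H]LSD for 1 h at 37 °C in 75 mM Tris-HCl, 1.25 mM MgCl2, 1 mM EDTA, pH 7.4. Filtered, then counted by scintillation. Nonspecific binding defined with 250 nM 5-HT. IC50 is the concentration giving 50% inhibition of binding.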

T1 sequence (P34969 whole entry): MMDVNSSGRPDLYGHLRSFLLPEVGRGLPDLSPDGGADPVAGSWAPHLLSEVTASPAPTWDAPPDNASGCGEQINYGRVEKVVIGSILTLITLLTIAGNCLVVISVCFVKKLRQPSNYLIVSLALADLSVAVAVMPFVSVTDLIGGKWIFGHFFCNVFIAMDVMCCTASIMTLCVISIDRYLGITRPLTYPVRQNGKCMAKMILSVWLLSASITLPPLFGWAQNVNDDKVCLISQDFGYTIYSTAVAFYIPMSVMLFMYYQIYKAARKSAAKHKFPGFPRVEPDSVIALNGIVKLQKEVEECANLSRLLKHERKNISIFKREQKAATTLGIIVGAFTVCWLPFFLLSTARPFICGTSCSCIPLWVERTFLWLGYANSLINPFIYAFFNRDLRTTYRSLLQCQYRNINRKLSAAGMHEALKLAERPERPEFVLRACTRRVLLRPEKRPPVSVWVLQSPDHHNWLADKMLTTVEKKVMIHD

## CCC/C=C1\OC(=O)C2=C1CCC=C2
[1]
  inhibition: 33%

## COc1cc(/C=C/C(=O)OCC(O)C(OC)c2ccc(O)c(OC)c2)ccc1O (stereo not given)
[1]
  inhibition: 31%

## CC[C@H](/C=C/[C@@H](C)[C@H]1CC[C@H]2[C@@H]3CC=C4C[C@@H](O)CC[C@]4(C)[C@H]3CC[C@]12C)C(C)C
[1]
  inhibition: 0%

## C=C[C@H](O)C#CC#C[C@@H](O)C1OC1CCCCCCC (stereo not given in full)
[1]
  inhibition: 36%

## COc1cc(C=O)ccc1O
[1]
  inhibition: 0%

## CC(C)=CCOc1c2occc2cc2ccc(=O)oc12
[1]
  inhibition: 57%

## CCCCNS(=O)(=O)c1ccccc1
[1]
  inhibition: 0%

## CCC/C=C1\OC(=O)C2=C1CCC(O)C2OC (stereo not given)
[1]
  inhibition: 36%

## CCCCCCC/C=C\[C@H](O)C#CC#CC(=O)CCOC
[1]
  inhibition: 69%
[2]
  IC50: > 150 µM

## COc1cc(/C=C/C(=O)OCCc2ccc(O)cc2)ccc1O
[1]
  inhibition: 71%
[2]
  IC50: 47.6 µM

## CCC/C=C1\OC(=O)C2=CC3CCC21[C@]1(OC(=O)c2ccccc21)[C@@H]3CCC (stereo not given in full)
[1]
  inhibition: 19%

## CCC/C=C1\OC(=O)C23C=CCCCC12C1(OC(=O)c2ccccc21)C3CCC (stereo not given)
[1]
  inhibition: 24%

## C/C=C(/C)C(=O)OC(C)CCC1OC(=O)c2ccccc21 (stereo not given)
[1]
  inhibition: 21%

## C=C[C@@H](O)C#CC#C[C@@H](O)/C=C\CCCCCCCCOC(C)=O
[1]
  inhibition: 49%
[2]
  IC50: 118 µM

## CC/C=C\C/C=C\C/C=C\CCCCCCCC(=O)OCC(O)COC(=O)CCCCCCCC/C=C\C/C=C\C=C\CC (stereo not given)
[1]
  inhibition: 0%

## C=C[C@@H](O)C#CC#C[C@@H](O)/C=C\CCCCCCC [FALCARINDIOL]
[1]
  inhibition: 61%
[2]
  IC50: 118 µM

## COc1cc(/C=C/C(=O)O)ccc1O
[1]
  inhibition: 41%

## CCCCCCC/C=C\[C@H](O)C#CC#C[C@@H](O)CC
[1]
  inhibition: 5%

## CCC/C=C1\OC(=O)c2ccccc21 [Z-butylidenephthalide]
[1]
  inhibition: 46%
[2]
  IC50: 127 µM

## CCC/C=C1\OC(=O)C2=C1CC[C@@H](O)[C@@H]2O
[1]
  inhibition: 0%
